Data set [1] relates to Staphylococcus aureus. Description: Antibacterial activity against Staphylococcus aureus ATCC 6535 after 48 hrs by microplate assay. The format is functional, organism-based. In outline:
(§1)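 IC50 values were read from a modified 96-well microplate growth-inhibition assay against ATCC strains: C. neoformans 90113, S. aureus 6535 and methicillin-resistant S. aureus 33591. Positive controls were amphotericin B and tetracycline, and DMSO served as the negative control.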

In data set [2] the target is Cannabinoid receptor 1 (Homo sapiens) (UniProt P21554). Description: Displacement of [3H]CP-55940 from human recombinant CB1 receptor expressed in HEK293 cells at 1 uM. The class given is cell-based. In outline: (§2)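 Radioligand binding assay for the CB1 site, using human recombinant HEK-293 cells as the receptor source. Compounds were screened in a primary assay at 1 and 0.1 µM and expressed as % affinity. A response above 50% of maximum stimulation or inhibition counted as significant. WIN-55,212-2 was the reference, with DMSO as placebo.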
Cannabinoid receptor 1 (Homo sapiens), sequence (P21554 whole entry): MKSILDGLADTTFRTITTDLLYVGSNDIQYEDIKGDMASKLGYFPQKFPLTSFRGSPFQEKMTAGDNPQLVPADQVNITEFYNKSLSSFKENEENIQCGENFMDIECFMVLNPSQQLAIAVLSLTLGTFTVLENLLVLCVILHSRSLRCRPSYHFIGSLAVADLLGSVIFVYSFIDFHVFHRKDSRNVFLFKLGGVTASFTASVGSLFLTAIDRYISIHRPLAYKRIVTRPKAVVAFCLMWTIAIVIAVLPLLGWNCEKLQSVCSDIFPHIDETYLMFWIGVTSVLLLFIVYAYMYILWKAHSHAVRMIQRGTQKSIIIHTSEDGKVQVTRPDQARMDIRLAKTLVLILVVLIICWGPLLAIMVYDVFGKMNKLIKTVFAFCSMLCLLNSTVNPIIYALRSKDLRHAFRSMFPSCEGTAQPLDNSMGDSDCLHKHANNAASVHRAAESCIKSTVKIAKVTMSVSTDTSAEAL

The subject of data set [3] is Staphylococcus aureus. Description: Antibacterial activity against methicillin-resistant Staphylococcus aureus ATCC 33591 after 48 hrs by microplate assay. The class given is functional, organism-based. In outline:
as §1

In data set [4] the test system is Plasmodium falciparum. The data set can be described thus: Antimalarial activity against chloroquine-resistant Plasmodium falciparum W2 by LDH reporter assay. The class given is functional, organism-based.
Data set [5] has as its system Plasmodium falciparum. The data set can be described thus: Antimalarial activity against chloroquine-sensitive Plasmodium falciparum D6 by LDH reporter assay. The format is functional, organism-based.
The nature of data set [6]: Selectivity index, ratio of IC50 for african green monkey (Cercopithecus aethiops) Vero cells to IC50 for chloroquine-resistant Plasmodium falciparum W2. The class given is toxicity, cell-based. The following applies: read-out: Ratio IC50.
A short description of data set [7]: Selectivity index, ratio of IC50 for african green monkey (Cercopithecus aethiops) Vero cells to IC50 for chloroquine-sensitive Plasmodium falciparum D6. The class given is toxicity, cell-based. The conditions noted are these: read-out: Ratio IC50.
The subject of the next data set is Cryptococcus neoformans. Description: […] activity against Cryptococcus neoformans ATCC 90113 after 48 hrs by microplate assay. The class given is functional, organism-based. In outline:
as §1

The target in data set [8] is Cannabinoid receptor 1 (Homo sapiens) (UniProt P21554). The data set can be described thus: Displacement of [3H]CP-55940 from human recombinant CB1 receptor expressed in HEK293 cells at 0.1 uM. The format is cell-based. In outline: as §2
The mark [9] stands for this setting: Staphylococcus aureus, ATCC 6535, 48 h, read-out: IC50.
Setting [10] is: Staphylococcus aureus, ATCC 33591, 48 h, read-out: IC50.
Setting [11] is: Cryptococcus neoformans, ATCC 90113, 48 h, read-out: IC50.

≈ marks a conversion by molar mass, not a printed value.

Regarding `C[C@H]1CC[C@H]2[C@H](C1)c1c(O)cc(-c3cc4ccccc4o3)cc1OC2(C)C` [MACHAERIOL B], the IC50 is 5 µg/mL (≈ 13.8 µM) in the data set on Staphylococcus aureus [1] (setting [9]); 4.5 µg/mL (≈ 12.4 µM) in the data set on Staphylococcus aureus [3] (setting [10]); 0.12 µg/mL (≈ 0.331 µM) in the data set with Plasmodium falciparum [4]; 0.72 µg/mL (≈ 1.99 µM) in the data set on Plasmodium falciparum [5]; “Not Active” in the data set with Cryptococcus neoformans. Besides, the Activity in data set [2] was -3%; in data set [8], 3%. In addition, the selectivity ratio was over 40 in data set [6] and over 6.6 in data set [7].

For the molecule `C[C@@H]1[C@H](O)[C@@H](C)/C=C/C=C/C=C/C=C/C=C/C=C/C=C/[C@H](O[C@@H]2O[C@H](C)[C@@H](O)[C@H](N)[C@@H]2O)C[C@@H]2O[C@](O)(C[C@@H](O)C[C@@H](O)[C@H](O)CC[C@@H](O)C[C@@H](O)CC(=O)O[C@H]1C)C[C@H](O)[C@H]2C(=O)O` [AMPHOTERICIN B], the half-maximal inhibitory concentration (IC50) result in the data set on Staphylococcus aureus [1] is “Not Active”; in the data set with Staphylococcus aureus [3], “Not Active”; in the data set on Cryptococcus neoformans (setting [11]), 0.375 µg/mL (≈ 0.406 µM).

With `CN(C)[C@@H]1C(O)=C(C(N)=O)C(=O)[C@@]2(O)C(O)=C3C(=O)c4c(O)cccc4[C@@](C)(O)[C@H]3C[C@@H]12` [TETRACYCLINE], the IC50 with Staphylococcus aureus [1] (setting [9]) and with Staphylococcus aureus [3] (setting [10]) was 0.15 µg/mL (≈ 0.338 µM) each time.

Consider `C[C@@H]1CC[C@H]2[C@@H](C)C(=O)O[C@@H]3O[C@@]4(C)CC[C@@H]1[C@]32OO4` [ARTEMISININ], for which the selectivity ratio was over 1080 in [6] and over 952 in data set [7].

For the molecule `C[C@H]1CC[C@H]2[C@H](C1)c1c(O)cc(/C=C/c3ccccc3)cc1OC2(C)C` [MACHAERIOL A], the IC50 in the data set with Staphylococcus aureus [1] (setting [9]) turned out to be 15 µg/mL (≈ 43 µM); in the data set on Staphylococcus aureus [3] (setting [10]), 10 µg/mL (≈ 28.7 µM); with Plasmodium falciparum [4] it was 0.6 µg/mL (≈ 1.72 µM); with Plasmodium falciparum [5], 1.5 µg/mL (≈ 4.3 µM); in the data set with Cryptococcus neoformans (setting [11]), 50 µg/mL (≈ 143 µM). For the same molecule, the Activity amounted to 7% in data set [2] and 10% in [8]. For the same molecule, the figures for the selectivity ratio in [6] and in [7] were over 7.9 and over 3.2, respectively.

The values above are taken from ChEMBL document CHEMBL1156362, “Antimalarial (+)-trans-hexahydrodibenzopyran derivatives from Machaerium multiflorum” (J Nat Prod, 2001).
